Measured values taken from ChEMBL document CHEMBL1142302, “Discovery of subnanomolar arginine-glycine-aspartate-based alphaVbeta3/alphaVbeta5 integrin binders embedding 4-aminoproline residues” (J Med Chem, 2008).
pIC50: −log10 of the molar value. *1 amine or outer side, *2 acyl side, *3 side chain or, on linkers, in order; H or OH if unused. Where a SMILES comes first, the peptide text is derived from it. Bridges are numbered along the chain shown (N, C = ends). [ ]: non-standard residue; d: D form. Pro(trans-4-NH2) = O=C([C@@H]1C[C@@H](N[*:3])CN1[*:1])[*:2]

Columns and labels:
Integrin alpha-V/beta-3 [1] = target: T1, Integrin alpha-V/beta-3 (Homo sapiens, UniProt P05106+P06756); assay: Displacement of [125I]echistatin from human integrin alpha-V-beta-3 receptor by solid phase assay; format: protein-complex assay
In short: (§1)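 Competitive binding to purified human integrin protein (αVβ3 or αVβ5) measured as inhibition of [¹²⁵I]-echistatin specific binding over a range of inhibitor concentrations. Each point is the mean ± SEM of triplicate determinations, and IC50 is read from the inhibition curves.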
Target sequence in this assay (P05106 27-788 limits assumed): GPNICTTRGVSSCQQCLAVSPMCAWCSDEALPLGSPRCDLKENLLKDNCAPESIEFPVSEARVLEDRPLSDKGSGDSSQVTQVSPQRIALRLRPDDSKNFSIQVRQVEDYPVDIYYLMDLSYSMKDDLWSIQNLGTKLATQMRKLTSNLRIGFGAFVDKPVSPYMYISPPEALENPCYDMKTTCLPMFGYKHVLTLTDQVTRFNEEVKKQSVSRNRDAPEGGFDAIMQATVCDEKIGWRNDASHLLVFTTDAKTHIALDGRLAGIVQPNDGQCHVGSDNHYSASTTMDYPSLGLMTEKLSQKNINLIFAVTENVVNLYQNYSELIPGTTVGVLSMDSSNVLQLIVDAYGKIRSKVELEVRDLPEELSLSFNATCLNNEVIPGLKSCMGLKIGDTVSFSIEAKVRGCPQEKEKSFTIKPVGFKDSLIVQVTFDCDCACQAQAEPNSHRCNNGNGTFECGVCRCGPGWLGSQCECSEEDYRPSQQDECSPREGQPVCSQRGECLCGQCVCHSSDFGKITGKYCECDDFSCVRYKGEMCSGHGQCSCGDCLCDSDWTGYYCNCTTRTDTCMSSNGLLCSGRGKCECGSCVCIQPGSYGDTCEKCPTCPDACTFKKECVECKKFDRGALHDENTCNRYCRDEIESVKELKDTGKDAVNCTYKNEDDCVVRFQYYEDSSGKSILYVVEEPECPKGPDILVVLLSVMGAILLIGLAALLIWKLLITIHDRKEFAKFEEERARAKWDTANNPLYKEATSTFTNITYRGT
Target sequence in this assay (P06756 31-889 limits assumed): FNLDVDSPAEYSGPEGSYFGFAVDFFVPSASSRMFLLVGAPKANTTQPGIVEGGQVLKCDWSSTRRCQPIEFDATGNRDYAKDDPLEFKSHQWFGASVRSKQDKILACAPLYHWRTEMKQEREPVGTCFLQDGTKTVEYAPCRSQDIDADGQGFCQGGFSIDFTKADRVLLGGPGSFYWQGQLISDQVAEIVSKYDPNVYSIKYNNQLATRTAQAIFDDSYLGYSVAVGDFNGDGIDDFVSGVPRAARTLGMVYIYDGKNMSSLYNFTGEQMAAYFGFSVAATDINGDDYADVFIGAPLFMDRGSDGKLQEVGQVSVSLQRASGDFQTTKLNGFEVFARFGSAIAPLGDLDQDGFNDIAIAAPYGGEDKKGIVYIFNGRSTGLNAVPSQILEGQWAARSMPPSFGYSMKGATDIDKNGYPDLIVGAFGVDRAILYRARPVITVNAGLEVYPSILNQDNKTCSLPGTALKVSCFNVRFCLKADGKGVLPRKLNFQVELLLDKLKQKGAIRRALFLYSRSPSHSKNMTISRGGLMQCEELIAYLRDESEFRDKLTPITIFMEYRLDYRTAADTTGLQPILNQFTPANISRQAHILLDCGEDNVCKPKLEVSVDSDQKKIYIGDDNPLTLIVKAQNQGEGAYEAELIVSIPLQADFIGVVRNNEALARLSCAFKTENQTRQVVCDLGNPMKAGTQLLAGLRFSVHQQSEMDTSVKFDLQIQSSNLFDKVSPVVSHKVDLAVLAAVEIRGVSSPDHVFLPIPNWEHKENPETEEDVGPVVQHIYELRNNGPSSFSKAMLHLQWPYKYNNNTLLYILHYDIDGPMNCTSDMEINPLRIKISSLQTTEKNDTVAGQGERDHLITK
Target sequence in this assay (P06756 891-1048 limits assumed): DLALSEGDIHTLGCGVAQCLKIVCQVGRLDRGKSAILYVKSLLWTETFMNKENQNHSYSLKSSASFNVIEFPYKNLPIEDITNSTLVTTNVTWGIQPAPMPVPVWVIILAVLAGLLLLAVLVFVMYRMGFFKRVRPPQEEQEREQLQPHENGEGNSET

Integrin alpha-V/beta-3 [2] = target: T1, Integrin alpha-V/beta-3; assay: Displacement of [125I]echistatin from human integrin alpha-V-beta-3 receptor low affinity state by solid phase assay; format: protein-complex assay
Target sequence in this assay (P05106 27-788 limits assumed): as the sequence (P05106 27-788 limits assumed) above
Target sequence in this assay (P06756 31-889 limits assumed): as the sequence (P06756 31-889 limits assumed) above
Target sequence in this assay (P06756 891-1048 limits assumed): as the sequence (P06756 891-1048 limits assumed) above

Integrin alpha-V/beta-3 [3] = target: T1, Integrin alpha-V/beta-3; assay: Displacement of [125I]echistatin from human integrin alpha-V-beta-3 receptor high affinity state by solid phase assay relative to control; format: protein-complex assay; parameters: concentration or dose not given beside the values; conditions: concentration not given here
In short: (§2)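 Competition for [125I]-echistatin specific binding to purified human αvβ3 or αvβ5 integrin protein. Inhibition was plotted against test compound concentration. Each point is the mean ± SEM of triplicate determinations.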

Integrin alpha-V/beta-5 [4] = target: T2, Integrin alpha-V/beta-5 (Homo sapiens, UniProt P06756+P18084); assay: Displacement of [125I]echistatin from human integrin alpha-V-beta-5 receptor high affinity state by solid phase assay relative to control; format: protein-complex assay; conditions: concentration not given here
Integrin alpha-V/beta-5 [5] = target: T2, Integrin alpha-V/beta-5; assay: Displacement of [125I]echistatin from human integrin alpha-V-beta-5 receptor low affinity state by solid phase assay relative to control; format: protein-complex assay; conditions: concentration not given here
Integrin alpha-V/beta-3 [6] = target: T1, Integrin alpha-V/beta-3; assay: Displacement of [125I]echistatin from human integrin alpha-V-beta-3 receptor low affinity state by solid phase assay relative to control; format: protein-complex assay; parameters: concentration or dose not given beside the values; conditions: concentration not given here; in short: as §2
Integrin alpha-V/beta-5 [7] = target: T2, Integrin alpha-V/beta-5; assay: Displacement of [125I]echistatin from human integrin alpha-V-beta-5 receptor by solid phase assay; format: protein-complex assay; in short: as §1
Target sequence in this assay (P06756 31-889 limits assumed): as the sequence (P06756 31-889 limits assumed) above
Target sequence in this assay (P06756 891-1048 limits assumed): as the sequence (P06756 891-1048 limits assumed) above
Target sequence in this assay (P18084 24-799 limits assumed): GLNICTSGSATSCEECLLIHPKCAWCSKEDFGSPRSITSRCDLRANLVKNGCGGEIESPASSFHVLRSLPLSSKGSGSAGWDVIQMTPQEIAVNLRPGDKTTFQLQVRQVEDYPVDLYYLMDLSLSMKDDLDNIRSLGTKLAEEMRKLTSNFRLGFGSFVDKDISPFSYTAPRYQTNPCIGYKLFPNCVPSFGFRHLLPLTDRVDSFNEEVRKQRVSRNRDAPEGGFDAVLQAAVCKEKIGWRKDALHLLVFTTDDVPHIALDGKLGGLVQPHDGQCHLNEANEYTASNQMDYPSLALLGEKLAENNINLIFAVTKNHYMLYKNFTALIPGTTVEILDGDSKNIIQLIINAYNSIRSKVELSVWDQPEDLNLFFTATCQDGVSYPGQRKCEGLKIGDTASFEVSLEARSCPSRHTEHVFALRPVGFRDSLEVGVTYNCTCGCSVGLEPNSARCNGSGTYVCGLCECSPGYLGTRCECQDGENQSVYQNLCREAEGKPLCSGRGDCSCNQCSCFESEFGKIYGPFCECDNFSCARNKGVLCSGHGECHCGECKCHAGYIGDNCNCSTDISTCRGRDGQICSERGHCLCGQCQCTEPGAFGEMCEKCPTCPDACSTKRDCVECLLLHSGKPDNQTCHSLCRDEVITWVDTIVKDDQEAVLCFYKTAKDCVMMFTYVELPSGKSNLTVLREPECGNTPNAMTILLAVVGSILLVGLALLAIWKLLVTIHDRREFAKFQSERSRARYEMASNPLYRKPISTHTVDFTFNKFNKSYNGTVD

Integrin alpha-V/beta-5 [8] = target: T2, Integrin alpha-V/beta-5; assay: Displacement of [125I]echistatin from human integrin alpha-V-beta-5 receptor low affinity state by solid phase assay; format: protein-complex assay
Target sequence in this assay (P06756 31-889 limits assumed): as the sequence (P06756 31-889 limits assumed) above
Target sequence in this assay (P06756 891-1048 limits assumed): as the sequence (P06756 891-1048 limits assumed) above
Target sequence in this assay (P18084 24-799 limits assumed): as the sequence (P18084 24-799 limits assumed) above

Integrin alpha-V/beta-3 [9] = target: T1, Integrin alpha-V/beta-3; assay: Inhibition of human integrin alpha-V-beta-3 receptor mediated K562 cell adhesion to vitronectin; format: cell-based
Target sequence in this assay (P05106 27-788 limits assumed): as the sequence (P05106 27-788 limits assumed) above
Target sequence in this assay (P06756 31-889 limits assumed): as the sequence (P06756 31-889 limits assumed) above
Target sequence in this assay (P06756 891-1048 limits assumed): as the sequence (P06756 891-1048 limits assumed) above

Integrin alpha-5/beta-1 [10] = target: T3, Integrin alpha-5/beta-1 (Homo sapiens, UniProt P05556+P08648); assay: Inhibition of human integrin alpha5beta1 receptor mediated K562 cell adhesion to vitronectin; format: cell-based
Integrin alpha-V/beta-3 [11] = target: T1, Integrin alpha-V/beta-3; assay: Inhibition of human integrin alpha-v-beta-3 receptor mediated WM115 cell adhesion to vitronectin; format: cell-based, WM-115
Target sequence in this assay (P05106 27-788 limits assumed): as the sequence (P05106 27-788 limits assumed) above
Target sequence in this assay (P06756 31-889 limits assumed): as the sequence (P06756 31-889 limits assumed) above
Target sequence in this assay (P06756 891-1048 limits assumed): as the sequence (P06756 891-1048 limits assumed) above

Integrin alpha-5/beta-1 [12] = target: T3, Integrin alpha-5/beta-1; assay: Inhibition of human integrin alpha-5-beta-1 receptor mediated WM115 cell adhesion to vitronectin; format: cell-based, WM-115

SMILES	pIC50 (Integrin alpha-V/beta-3 [1])	pIC50 (Integrin alpha-V/beta-3 [2])	inhibition (Integrin alpha-V/beta-3 [3])	inhibition (Integrin alpha-V/beta-3 [6])	other results
CCCCCCCN1C[C@@H]2C[C@H]1C(=O)N[C@@H](CCCNC(=N)N)C(=O)NCC(=O)N[C@@H](CC(=O)O)C(=O)N2	–	–	53.7%	46.3%	inhibition (Integrin alpha-V/beta-5 [4]): 29%; inhibition (Integrin alpha-V/beta-5 [5]): 71%
N=C(N)NCCC[C@@H]1NC(=O)[C@@H]2C[C@H](CN2)NC(=O)[C@H](CC(=O)O)NC(=O)CNC1=O (H-[Pro(trans-4-NH2)]RGD; lactam 1-C)	–	–	84.5%	15.5%	–
CCCCCCCN1C[C@@H]2C[C@H]1C(=O)N[C@@H](CCCN=C(N)N)C(=O)NCC(=O)N[C@@H](CC(=O)O)C(=O)N2	8.55	6.75	–	–	pIC50 (Integrin alpha-V/beta-5 [8]): 7.21; pIC50 (Integrin alpha-V/beta-5 [7]): 7.44
N=C(N)NCCC[C@@H]1NC(=O)[C@@H]2C[C@@H](CN2C(=O)c2ccccc2)NC(=O)[C@H](CC(=O)O)NC(=O)CNC1=O	–	–	57.8%	42.2%	–
COC(=O)[C@H]1[C@@H]2NC(=O)[C@H](CC(=O)O)NC(=O)CNC(=O)[C@H](CCCNC(=N)N)NC(=O)[C@H](C(C)C)NC(=O)[C@@H]21	–	–	–	–	pIC50 (Integrin alpha-V/beta-3 [9]): 7.70; pIC50 (Integrin alpha-5/beta-1 [10]): 5.82; pIC50 (Integrin alpha-V/beta-3 [11]): 7.70; pIC50 (Integrin alpha-5/beta-1 [12]): 5.82
CCC(=O)N1C[C@@H]2C[C@H]1C(=O)N[C@@H](CCCNC(=N)N)C(=O)NCC(=O)N[C@@H](CC(=O)O)C(=O)N2	–	–	42.1%	57.9%	–
N=C(N)NCCC[C@@H]1NC(=O)[C@@H]2C[C@H](CN2C(=O)c2ccccc2)NC(=O)[C@H](CC(=O)O)NC(=O)CNC1=O	–	–	31.6%	68.4%	–
NC(N)=NCCC[C@@H]1NC(=O)CNC(=O)[C@@H](CC(=O)O)N[C@H]2CCC[C@H]3CC[C@H](C1=O)N3C2=O	8.25	–	–	–	pIC50 (Integrin alpha-V/beta-5 [7]): 9.05
NC(N)=NCCC[C@@H]1NC(=O)[C@@H]2C[C@@H](CN2C(=O)c2ccccc2)NC(=O)[C@H](CC(=O)O)NC(=O)CNC1=O	8.29	6.22	–	–	–
NC(N)=NCCC[C@@H]1NC(=O)[C@@H]2C[C@H](CN2C(=O)c2ccccc2)NC(=O)[C@H](CC(=O)O)NC(=O)CNC1=O	6.76	6.49	–	–	–

Second part, led by results:

pIC50 (Integrin alpha-V/beta-3 [1])	SMILES	pIC50 (Integrin alpha-V/beta-3 [2])	inhibition (Integrin alpha-V/beta-3 [3])	inhibition (Integrin alpha-V/beta-3 [6])	other results
8.25	CCC(=O)N1C[C@@H]2C[C@H]1C(=O)N[C@@H](CCCN=C(N)N)C(=O)NCC(=O)N[C@@H](CC(=O)O)C(=O)N2	6.60	–	–	–
9.59	N=C(N)NCCC[C@@H]1NC(=O)[C@@H]2CC[C@H](C2)NC(=O)[C@H](CC(=O)O)NC(=O)CNC1=O	–	–	–	pIC50 (Integrin alpha-V/beta-5 [7]): 8.95
